Activity calls are given as the source filed them. The rule behind the calls is not given here.
What was measured:
[1] = system: Mus musculus; test: Reduction in amyloid beta 42 levels in mouse brain at 30 mg/kg, po measured at 6 hrs post dose by ELISA; format: functional
How it was run: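 Single oral dose of 30 mg/kg; brain (mouse, rat) and rat CSF Aβ42 and Aβ37 measured 6 h post-dose, expressed relative to vehicle; total and free brain drug levels and brain:plasma ratio taken at the same time.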

[2] = Modulation of gamma-secretase in human H4 cells expressing human APP751 assessed as inhibition of amyloid beta 42 production incubated overnight by sandwich ELISA; format: cell-based
How it was run: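 Aβ42 EC50 in H4 cells overexpressing WT human APP751; each value is the average of n > 2 assays, each run in duplicate.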

[3] = Unbound intrinsic clearance in rat hepatocytes; format: ADME, cell-based, Hepatocyte

Row | SMILES | EC50 ([2]; Homo sapiens) [nM] | CL free [3] [mL/min/kg] | EC50 [2] [nM] | Activity [1]
1 | COc1cc(C2=NOC[C@@H](COc3ccc(F)cc3C)N2)ccc1-n1cnc(C)c1 | 2890 | – | – | inactive
2 | COc1nc(C2=NOC[C@H](COc3ccc(F)cc3C)N2)ccc1-c1ccnc(C)c1 | 98 | 3259 | – | –
3 | COc1nc(C2=NOC[C@H](COc3ccc(F)cc3C)N2)ccc1-c1cnc(C)s1 | 1270 | – | – | –
4 | COc1cc(C2=NOC[C@H](COc3ccc(F)cc3C)N2)ccc1-c1ccnc(C)c1 | 109 | – | – | inactive
5 | COc1nc(C2=NOC[C@H](COc3ccc(F)cc3C)N2)ccc1-c1cnn(C)c1 | 604 | – | – | –
6 | COc1cc(C2=NOC[C@@H](COc3ccc(F)cc3C)N2)ccc1-c1ccnc(C)c1 | 6450 | – | – | inactive
7 | COc1nc(C2=NOC[C@@H]3[C@H](Oc4ccc(F)cc4C)CCCN23)ccc1-c1ccnc(C)c1 | 240 | – | – | –

Continued, in another order:

Row | EC50 ([2]; Homo sapiens) [nM] | CL free [3] [mL/min/kg] | EC50 [2] [nM] | SMILES | Activity [1]
8 | 249 | – | – | COc1cc(C2=NOC[C@H](COc3ccc(Cl)cc3C(F)(F)F)N2)ccc1-c1ccnc(C)c1 | inactive
9 | 51 | 1906 | – | COc1nc(C2=NOC[C@H](COc3ccc(F)cc3C)N2)ccc1-n1cnc(C)c1 | –
10 | – | – | 307 | COc1nc(C2=NOCC3CN(c4ccc(Cl)cc4C(F)(F)F)CCN23)ccc1-n1cnc(C)c1 (single isomer, unassigned; (-)) | –
11 | 113 | – | – | COc1cc(C2=NOC[C@H](COc3ccc(Cl)cc3C(F)(F)F)N2C)ccc1-n1cnc(C)c1 | inactive
12 | – | – | 64 | COc1nc(C2=NOCC3CN(c4ccc(Cl)cc4C(F)(F)F)CCN23)ccc1-n1cnc(C)c1 (single isomer, unassigned; (+)) | –

From ChEMBL document CHEMBL4007439, “Design, Synthesis, and Evaluation of a Novel Series of Oxadiazine Gamma Secretase Modulators for Familial Alzheimer's Disease” (J Med Chem, 2017)
